# According to ChEMBL document CHEMBL2331220, “Benzimidazole clubbed with triazolo-thiadiazoles and triazolo-thiadiazines: new anticancer agents” (2013):
# Assays:
# Format in all cases: functional
# [1] = system: UO-31; test: Cytotoxicity against human UO31 cells assessed as cell growth at 10 uM after 48 hrs by SRB assay relative to control; conditions: UO-31, 48 h, read-out: Activity
# How it was run: (§1)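 NCI single-dose primary screen: compound added at 1 × 10⁻⁵ M, cultures incubated 48 h. Protein stained with sulforhodamine B. Result given as percent growth of treated cells relative to untreated controls, where negative values mean cell kill.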
# [2] = system: UO-31; test: Growth inhibition of human UO31 cells at 10 uM after 48 hrs by SRB assay relative to control; conditions: UO-31, 48 h, read-out: GI; how it was run: as §1
# [3] = system: T47D; test: Cytotoxicity against human T47D cells assessed as cell growth at 10 uM after 48 hrs by SRB assay relative to control; conditions: read-out: Activity; how it was run: as §1
# [4] = system: HOP-62; test: Cytotoxicity against human HOP62 cells assessed as cell growth at 10 uM after 48 hrs by SRB assay relative to control; conditions: HOP-62, 48 h, read-out: Activity
# How it was run: (§2)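 Single-dose NCI screen. Compound was added at 1 × 10^-5 M and cultures were incubated 48 h. End point was sulforhodamine B protein staining, reported as percent growth of treated cells versus untreated control cells.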
# [5] = system: HOP-62; test: Growth inhibition of human HOP62 cells at 10 uM after 48 hrs by SRB assay relative to control; conditions: HOP-62, 48 h, read-out: GI; how it was run: as §1
# [6] = system: NCI-H522; test: Growth inhibition of human NCI-H522 cells at 10 uM after 48 hrs by SRB assay relative to control; conditions: NCI-H522, 48 h, read-out: GI; how it was run: as §1
# [7] = system: NCI-H522; test: Cytotoxicity against human NCI-H522 cells assessed as cell growth at 10 uM after 48 hrs by SRB assay relative to control; conditions: NCI-H522, 48 h, read-out: Activity; how it was run: as §2
# [8] = system: NCI-H322M; test: Cytotoxicity against human NCI-H322M cells assessed as cell growth at 10 uM after 48 hrs by SRB assay relative to control; conditions: read-out: Activity; how it was run: as §2
# [9] = system: IGROV-1; test: Growth inhibition of human IGROV1 cells at 10 uM after 48 hrs by SRB assay relative to control; conditions: IGROV-1, 48 h, read-out: GI; how it was run: as §1
# [10] = system: HOP-92; test: Cytotoxicity against human HOP92 cells assessed as cell growth at 10 uM after 48 hrs by SRB assay relative to control; conditions: HOP-92, 48 h, read-out: Activity; how it was run: as §2
# [11] = system: MCF7; test: Cytotoxicity against human MCF7 cells assessed as cell growth at 10 uM after 48 hrs by SRB assay relative to control; conditions: MCF7, 48 h, read-out: Activity; how it was run: as §2
# [12] = system: MCF7; test: Growth inhibition of human MCF7 cells at 10 uM after 48 hrs by SRB assay relative to control; conditions: MCF7, 48 h, read-out: GI; how it was run: as §1
SMILES,growth at 10 µM [1],also measured
COc1ccc(-c2nn3c(CCC(=O)c4nc5ccccc5[nH]4)nnc3s2)cc1,69.6%,–
O=C(CCc1nnc2sc(-c3ccc(O)cc3)nn12)c1nc2ccccc2[nH]1,67.7%,inhibition of growth at 10 µM [2]: ≤ 32%
O=C(CCc1nnc2sc(CCl)nn12)c1nc2ccccc2[nH]1,83.9%,–
NCCCc1nn2c(CCC(=O)c3nc4ccccc4[nH]3)nnc2s1,73.8%,–
O=C(CCc1nnc2sc(S)nn12)c1nc2ccccc2[nH]1,76.6%,–
O=C(CCc1nnc2sc(Nc3ccc(Cl)cc3)nn12)c1nc2ccccc2[nH]1,64.2%,inhibition of growth at 10 µM [2]: ≤ 32%
NC1=Nn2c(CCC(=O)c3nc4ccccc4[nH]3)nnc2SC1,80.4%,–
O=C(CCc1nnc2n1N=C(O)CS2)c1nc2ccccc2[nH]1,79.8%,–
CCOC1=Nn2c(CCC(=O)c3nc4ccccc4[nH]3)nnc2SC1,80.3%,–
O=C(CCc1nnc2n1N=C(Cl)CS2)c1nc2ccccc2[nH]1,78.9%,–
Cc1nn2c(CCC(=O)c3nc4ccccc4[nH]3)nnc2s1,–,growth at 10 µM [3]: 84.2%
O=C(CCc1nnc2sc(CCCl)nn12)c1nc2ccccc2[nH]1,80.1%,–
CCOc1nn2c(CCC(=O)c3nc4ccccc4[nH]3)nnc2s1,–,growth at 10 µM [4]: 28.7%; inhibition of growth at 10 µM [5]: ≤ 32%
O=C(CCc1nnc2sc(C(c3ccccc3)c3ccccc3)nn12)c1nc2ccccc2[nH]1,–,inhibition of growth at 10 µM [6]: ≤ 32%; growth at 10 µM [7]: 30.2%
N#CCc1nn2c(CCC(=O)c3nc4ccccc4[nH]3)nnc2s1,75.5%,–
C=Cc1nn2c(CCC(=O)c3nc4ccccc4[nH]3)nnc2s1,76.2%,–
O=C(CCc1nnc2sc(-c3ccccc3S)nn12)c1nc2ccccc2[nH]1,–,growth at 10 µM [8]: 73.9%
C/C=C\c1nn2c(CCC(=O)c3nc4ccccc4[nH]3)nnc2s1,54.9%,inhibition of growth at 10 µM [9]: ≤ 32%
O=C(CCc1nnc2sc(-c3ccccc3O)nn12)c1nc2ccccc2[nH]1,51.3%,inhibition of growth at 10 µM [9]: ≤ 32%
O=C(CCc1nnc2sc(CS)nn12)c1nc2ccccc2[nH]1,79.4%,–
O=C(CCc1nnc(S)o1)c1nc2ccccc2[nH]1,–,growth at 10 µM [10]: 69.4%
Nc1ccccc1-c1nn2c(CCC(=O)c3nc4ccccc4[nH]3)nnc2s1,–,growth at 10 µM [11]: 62%; inhibition of growth at 10 µM [12]: ≤ 32%
O=C(CCc1nnc2sc(Cc3ccccc3Cl)nn12)c1nc2ccccc2[nH]1,63%,inhibition of growth at 10 µM [2]: ≤ 32%
O=C(CCc1nnc2sc(COc3ccccc3)nn12)c1nc2ccccc2[nH]1,64.3%,inhibition of growth at 10 µM [2]: ≤ 32%
